ChEMBL document CHEMBL1806465, “Synthesis and biological evaluation of 4-nitro-substituted 1,3-diaryltriazenes as a novel class of potent antitumor agents” (Eur J Med Chem, 2011)
Calls of active or inactive are those of the source. The rule behind the calls is not given here.

Legend:
SW480 = test: Cytotoxicity against human SW480 cells after 72 hrs by MTT assay; type: functional, cell-based; conditions: SW480, 72 h
How it was run: (§1)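 MTT assay: 3000 cells/well seeded, compound added next day, each concentration in quadruplicate, 72 h at 37 °C; medium replaced with 20 µg MTT/well for 4 h, formazan dissolved in DMSO, OD 545 nm. […] Fibroblasts: normal skin fibroblasts from donor, DMEM/10% FBS, used at 32 and 36 population doublings.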

[1] = Cytotoxicity against human Fibroblast cells after 72 hrs by MTT assay; type: cell-based; how it was run: as §1
[2] = Therapeutic index, ratio IC50 for human Hep2 cells to IC50 for normal human fibroblasts; type: cell-based, HEp-2; conditions: Hep2 cells versus normal human fibroblasts, read-out: Ratio IC50
How it was run: (§2)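 IC50 values came from an MTT assay. Cells were seeded at 3000 per well and dosed the next day, with each concentration in quadruplicate. After 72 h at 37 °C, MTT (20 µg/well) was added for 4 h; formazan was dissolved in DMSO and read at 545 nm. Each experiment was done three times. Normal skin fibroblasts were used at 32 and 36 population doublings. T.I. = tumor-cell IC50 / fibroblast IC50.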

[3] = Therapeutic index, ratio IC50 for human MIAPaCa2 cells to IC50 for normal human fibroblasts; type: cell-based, MIA PaCa-2; conditions: MIAPaCa2 cells versus normal human fibroblasts, read-out: Ratio IC50; how it was run: as §2
HeLa [4] = test: Cell cycle arrest in human HeLa cells assessed as accumulation at G0/G1 phase at 0.78 uM after 24 hrs by propidium iodide staining -based flow cytometry (reference value: 60.6 %); type: functional
How it was run: (§3)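 HeLa seeded at 100 000 cells/well, treated next day with 0.78, 7 or 21 µM for 24, 48 or 72 h. Adherent plus floating cells collected, PBS-washed, fixed overnight in 70% ethanol at −20 °C, RNase A 30 µg/ml 1 h RT, propidium iodide 16.7 µg/ml 30 min dark; DNA content by flow cytometry, phase percentages including subG1 reported.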

HeLa [5] = test: Cell cycle arrest in human HeLa cells assessed as accumulation at G0/G1 phase at 21 uM after 24 hrs by propidium iodide staining -based flow cytometry (reference value: 60.6 %); type: functional; how it was run: as §3
HeLa [6] = test: Cell cycle arrest in human HeLa cells assessed as accumulation at S phase at 0.78 uM after 24 hrs by propidium iodide staining -based flow cytometry (reference value: 27.7 %); type: functional; how it was run: as §3
HeLa [7] = test: Cell cycle arrest in human HeLa cells assessed as accumulation at S phase at 21 uM after 24 hrs by propidium iodide staining -based flow cytometry(reference value: 27.7 %); type: functional; how it was run: as §3
HeLa [8] = test: Cell cycle arrest in human HeLa cells assessed as accumulation at G2/M phase at 0.78 uM after 24 hrs by propidium iodide staining -based flow cytometry (reference value: 11.7 %); type: functional; how it was run: as §3
HeLa [9] = test: Cell cycle arrest in human HeLa cells assessed as accumulation at G2/M phase at 7 uM after 48 hrs by propidium iodide staining -based flow cytometry (reference value: 9.9 %); type: functional; how it was run: as §3
HeLa [10] = test: Cell cycle arrest in human HeLa cells assessed as accumulation at subG1 phase at 0.78 uM after 48 hrs by propidium iodide staining -based flow cytometry (reference value: 8.5 %); type: functional; how it was run: as §3
HeLa [11] = test: Cell cycle arrest in human HeLa cells assessed as accumulation at G0/G1 phase at 7 uM after 72 hrs by propidium iodide staining -based flow cytometry (reference value: 66.9 %); type: functional; how it was run: as §3
HeLa [12] = test: Cell cycle arrest in human HeLa cells assessed as accumulation at G2/M phase at 0.78 uM after 72 hrs by propidium iodide staining -based flow cytometry (reference value: 9.7 %); type: functional; how it was run: as §3
HeLa [13] = test: Cell cycle arrest in human HeLa cells assessed as accumulation at G2/M phase at 21 uM after 72 hrs by propidium iodide staining -based flow cytometry (reference value: 9.7 %); type: functional; how it was run: as §3
HeLa [14] = test: Cell cycle arrest in human HeLa cells assessed as accumulation at subG1 phase at 0.78 uM after 72 hrs by propidium iodide staining -based flow cytometry (reference value: 7.2 %); type: functional; how it was run: as §3
HeLa [15] = test: Induction of Grp78 expression in human HeLa cells at 0.09 to 7 uM after 48 hrs by Western blot analysis; type: functional, cell-based
How it was run: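 Logarithmically growing HeLa cells were exposed to varying concentrations for 48 h, or to 7 µM for varying times. Cell extracts were run on 10% SDS gels and transferred to nitrocellulose. Membranes were blocked in 5% milk and probed with anti-Grp78 (1:1000, overnight, 4 °C), then an HRP secondary (1:5000, 2 h, RT). Detection was by ECL, with ERK2 reprobing as the loading control.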

HeLa [16] = test: Induction of apoptotis in human HeLa cells assessed as cleavage of apoptotic protein PARP at 7 uM after 48 hrs by Western blot analysis; type: functional, cell-based
How it was run: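 HeLa cells were treated for 48 h at 7 µM and analysed by Western blot (10% SDS gels, nitrocellulose, HRP secondary, ECL, ERK2 loading control) for cleavage of apoptotic proteins. Antibodies: anti-PARP 1:4000; anti-caspase-3 and anti-caspase-8 1:1000; rabbit polyclonal anti-caspase-9 1:1000.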

HeLa [17] = test: Induction of ER stress in human HeLa cells assessed as expression of CHOP and Grp78

SMILES: CC(=O)N(/N=N/c1ccc([N+](=O)[O-])cc1Cl)c1ccc([N+](=O)[O-])cc1Cl
- IC50 (SW480): 0.53 µM
- IC50 [1]: 14 µM
- selectivity ratio [2]: 0.044
- selectivity ratio [3]: 0.037
- Activity (HeLa [4]): 74.4%
- Activity (HeLa [5]): 69.3%
- Activity (HeLa [6]): 15.1%
- Activity (HeLa [7]): 20.2%
- Activity (HeLa [8]): 10.5%
- Activity (HeLa [9]): 9.6%
- Activity (HeLa [10]): 15.8%
- Activity (HeLa [11]): 77.1%
- Activity (HeLa [12]): 8.4%
- Activity (HeLa [13]): 8.4%
- Activity (HeLa [14]): 17.6%
- Activity (HeLa [15]): Active
- Activity (HeLa [16]): Active
- Activity (HeLa [17]): Active
